Test results reported in ChEMBL document CHEMBL1129729, “Orally active fibrinogen receptor antagonists. 2. Amidoximes as prodrugs of amidines” (J Med Chem, 1996).

Columns and labels:
[1] = target: Integrin alpha-IIb/beta-3 (Homo sapiens, UniProt P05106+P08514); assay: Inhibition of FG binding to alpha IIb beta-3 integrin; format: protein-complex assay
Procedure, shortened: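 Binding of fibrinogen to immobilized purified GP IIb-IIIa (αIIbβ3). IC50 was calculated by log-linear regression and is the mean of at least two independent experiments.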

Homo sapiens [2] = organism: Homo sapiens; assay: Inhibition of platelet aggregation of human platelet rich plasma(h-PRP) induced by adenosine 5-diphosphate (ADP).(oral activity in mice); format: functional; conditions: read-out: ID50 (the source's name)
Procedure, shortened: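 Mice got about 100 mg/kg orally, suspended in 10% gelatin (particle <1 µm); one mouse was killed at 1 h and one at 3 h for plasma. Serial dilutions of plasma (100 µL) were mixed with 300 µL human PRP and aggregated with 10 µM ADP (final). Dose divided by the IC50 dilution factor gave ID50; 1 h and 3 h values pooled, mean ± SEM.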

Homo sapiens [3] = organism: Homo sapiens; assay: Inhibition of platelet aggregation in human platelet rich plasma(h-PRP) induced by adenosine 5-diphosphate (ADP); format: functional
Procedure, shortened: (§1)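 ADP-induced aggregation of human platelet-rich plasma, measured in vitro. Plasma came from at least two donors. IC50 was read from the inhibition of aggregation.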

Homo sapiens [4] = organism: Homo sapiens; assay: Compound was tested for inhibition of platelet aggregation of human platelet rich plasma(h-PRP) induced by adenosine 5-diphosphate (ADP); format: functional; procedure, shortened: as §1

Sequence of Integrin alpha-IIb/beta-3 (P05106 27-788 limits assumed): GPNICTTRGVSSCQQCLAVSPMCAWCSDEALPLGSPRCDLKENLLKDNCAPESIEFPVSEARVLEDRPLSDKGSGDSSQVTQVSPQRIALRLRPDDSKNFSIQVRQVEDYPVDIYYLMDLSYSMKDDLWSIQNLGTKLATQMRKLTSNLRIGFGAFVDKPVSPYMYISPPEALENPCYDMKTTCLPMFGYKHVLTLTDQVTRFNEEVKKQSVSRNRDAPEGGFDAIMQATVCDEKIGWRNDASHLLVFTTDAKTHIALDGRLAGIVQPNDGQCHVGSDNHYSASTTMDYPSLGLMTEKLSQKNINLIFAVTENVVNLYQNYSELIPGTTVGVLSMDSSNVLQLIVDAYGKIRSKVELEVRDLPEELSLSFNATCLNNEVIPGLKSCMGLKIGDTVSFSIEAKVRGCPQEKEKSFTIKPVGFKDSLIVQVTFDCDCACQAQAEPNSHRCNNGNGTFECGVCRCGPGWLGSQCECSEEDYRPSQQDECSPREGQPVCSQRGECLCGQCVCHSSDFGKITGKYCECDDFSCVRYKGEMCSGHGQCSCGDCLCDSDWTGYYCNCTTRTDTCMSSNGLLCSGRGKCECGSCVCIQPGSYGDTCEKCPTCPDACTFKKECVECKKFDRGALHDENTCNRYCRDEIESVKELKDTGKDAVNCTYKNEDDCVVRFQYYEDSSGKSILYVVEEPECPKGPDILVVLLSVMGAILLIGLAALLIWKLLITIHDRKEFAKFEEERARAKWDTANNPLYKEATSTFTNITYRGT
Sequence of Integrin alpha-IIb/beta-3 (P08514 32-887 limits assumed): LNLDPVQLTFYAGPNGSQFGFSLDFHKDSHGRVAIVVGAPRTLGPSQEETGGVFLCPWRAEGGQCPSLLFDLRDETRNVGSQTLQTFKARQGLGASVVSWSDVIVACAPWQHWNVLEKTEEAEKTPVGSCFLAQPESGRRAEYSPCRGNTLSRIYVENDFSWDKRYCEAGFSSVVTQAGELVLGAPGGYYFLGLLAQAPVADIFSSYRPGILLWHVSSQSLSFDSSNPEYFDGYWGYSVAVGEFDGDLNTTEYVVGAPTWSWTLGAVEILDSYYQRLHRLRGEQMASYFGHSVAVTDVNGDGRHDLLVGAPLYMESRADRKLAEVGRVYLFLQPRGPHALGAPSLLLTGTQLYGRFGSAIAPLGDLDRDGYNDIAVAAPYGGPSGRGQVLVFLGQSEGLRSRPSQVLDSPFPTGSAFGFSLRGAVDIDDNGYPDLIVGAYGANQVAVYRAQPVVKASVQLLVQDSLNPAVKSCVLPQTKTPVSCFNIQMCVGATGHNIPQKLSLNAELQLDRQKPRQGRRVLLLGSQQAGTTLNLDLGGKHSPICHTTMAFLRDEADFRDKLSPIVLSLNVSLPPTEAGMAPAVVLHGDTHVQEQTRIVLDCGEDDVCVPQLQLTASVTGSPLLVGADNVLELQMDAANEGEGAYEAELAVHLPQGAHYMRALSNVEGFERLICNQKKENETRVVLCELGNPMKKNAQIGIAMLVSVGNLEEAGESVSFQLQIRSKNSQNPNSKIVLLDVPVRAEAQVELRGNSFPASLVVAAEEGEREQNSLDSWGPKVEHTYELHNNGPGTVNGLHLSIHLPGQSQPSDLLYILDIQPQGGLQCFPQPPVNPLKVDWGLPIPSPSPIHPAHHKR
Sequence of Integrin alpha-IIb/beta-3 (P08514 891-1039 limits assumed): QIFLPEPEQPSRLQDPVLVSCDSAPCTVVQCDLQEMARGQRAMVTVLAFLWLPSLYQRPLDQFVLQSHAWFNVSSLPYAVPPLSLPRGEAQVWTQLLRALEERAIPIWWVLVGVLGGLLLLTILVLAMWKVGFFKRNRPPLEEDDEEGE

SMILES	IC50 [1] [nM]	ED50 (Homo sapiens [2]) [mg/kg]	IC50 (Homo sapiens [3]) [nM]	IC50 (Homo sapiens [4]) [nM]
CCOC(=O)COC1CCN(C(=O)[C@H](Cc2ccc(O)cc2)NC(=O)c2ccc(C(=N)N)cc2)CC1	51	6.9	63	–
CCOC(=O)NC(=N)c1ccc(C(=O)N(C)CC(=O)c2ccc(OCC(=O)OC(C)C)c(OCC(=O)OC(C)C)c2)cc1	> 10000	1.4	> 100000	–
CC(C)OC(=O)COc1ccc(C(=O)CN(C)C(=O)c2ccc(C(=N)N)cc2)cc1OCC(=O)OC(C)C	900	11	345	–
N=C(N)c1ccc(C(=O)N[C@@H](Cc2ccc(O)cc2)C(=O)N2CCC(OCC(=O)O)CC2)cc1 [LAMIFIBAN]	1.4	8.5	–	33
CC(C)OC(=O)OC(C)OC(=O)COC1CCN(C(=O)[C@H](C)NC(=O)c2ccc(C(=N)NO)cc2)CC1 (stereo not given in full)	> 10000	0.34	> 60000	–
CCOC(=O)COC1CCN(C(=O)[C@H](Cc2ccc(O)cc2)NC(=O)c2ccc(C(N)=NC(=O)OCC)cc2)CC1	> 8000	1.4	39800	–
CN(CC(=O)c1ccc(OCC(=O)O)c(OCC(=O)O)c1)C(=O)c1ccc(C(=N)N)cc1	0.4	11.2	51	–
C[C@H](NC(=O)c1ccc(C(=N)NO)cc1)C(=O)N1CCC(OCC(=O)O)CC1	594	5.1	13800	–
C[C@H](NC(=O)c1ccc(C(=N)N)cc1)C(=O)N1CCC(OCC(=O)O)CC1 [RO-44-3888]	1.9	5.2	38	–
COC(=O)COc1ccc(C(=O)CN(C)C(=O)c2ccc(C(=N)NO)cc2)cc1OCC(=O)OC	> 10000	0.7	> 100000	–
CCOC(=O)NC(=N)c1ccc(C(=O)N[C@@H](Cc2ccc(O)cc2)C(=O)N2CCC(OCC(=O)O)CC2)cc1	90	10.7	1950	–
CCOC(=O)NC(=N)c1ccc(C(=O)N[C@@H](Cc2ccc(OC(C)=O)cc2)C(=O)N2CCC(OCC(=O)OC(C)C)CC2)cc1	> 10000	0.9	> 100000	–
CCOC(=O)COC1CCN(C(=O)[C@H](Cc2ccc(O)cc2)NC(=O)c2ccc(C(=N)NO)cc2)CC1	> 10000	2.6	> 100000	–
CCOC(=O)COC1CCN(C(=O)[C@H](C)NC(=O)c2ccc(C(=N)N)cc2)CC1	163	1.8	500	–
CCCCOC(=O)NC(=N)c1ccc(C(=O)N[C@@H](C)C(=O)N2CCC(OCC(=O)OCC)CC2)cc1	> 10000	0.3	> 100000	–
